One data set concerns the target Egl nine homolog 1 (Homo sapiens, UniProt Q9GZT9). Briefly: Inhibition of recombinant human PHD2 (181 to 426 residues) using DLDLEMLAPYIPMDDDFQL peptide as substrate preincubated for 15 mins followed by substrate addition and measured after 15 mins by Q-TOF mass spectrometric analysis. An outline of the steps:
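Catalytic domain tPHD2 181–426 at 150 nM final in 50 mM Tris.Cl pH 7.5, 50 mM NaCl, with 0.5% DMSO. Substrate is CODD peptide (C-terminal amide). Enzyme equilibrated with compound for 15 min, then substrate with 2-oxoglutarate added and reacted for 15 min. Hydroxylated product measured by C4 SPE-MS. 11-point 3-fold titrations, normalised to no-enzyme control, IC50 by non-linear regression.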

Data set [1] concerns SH-SY5Y. Briefly: Cytotoxicity against human SH-SY5Y cells assessed as reduction in cell viability upto 100 uM incubated for 24 hrs by MTT assay. Type of data set: cell-based. An outline of the steps:
(§1)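 SH-SY5Y neuroblastoma cells, undifferentiated, grown in DMEM/F12 (43.5% each) with 10% FBS, pyruvate and glutaMAX at 37 C, 5% CO2. Cells harvested at 85–95% confluence and seeded for MTT, treated over 1–100 µM. MTT (0.1 mg/mL) added for 3 h at 37 C. Formazan dissolved in DMSO and read at 570 nm. Normalised to MEM vehicle (100%) and 0.25% triton X-100 (0%) controls.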
For orientation: Tetrazolium assays rely on reduction of a dye to a coloured formazan, in cell work by metabolically active cells.

For data set [2], the system named is SH-SY5Y. In words: Neuroprotective activity against H2O2-induced oxidative stress in human SH-SY5Y cells assessed as reduction in rate of cell death pretreated for 2 hrs followed by H2O2 challenge by phase contrast microscopic analysis. Type of data set: functional, cell-based. Put shortly: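 SH-SY5Y cells pretreated with compound for 2 h (3–10 or 10–50 µM), then given 50 µM H2O2. Dead cells counted manually on phase-contrast images. Mean ± SEM from 4 separate cultures, one-way ANOVA with Dunnett's test.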

Data set [3] deals with SH-SY5Y. Briefly: Cytotoxicity against human SH-SY5Y cells assessed as reduction in cell viability at 100 uM incubated for 24 hrs by MTT assay. It counts as cell-based. Put shortly: as §1

Structures are written as SMILES. Some results are limits rather than exact numbers.

Egl nine homolog 1, sequence (Q9GZT9 whole entry, the tested form may be a part): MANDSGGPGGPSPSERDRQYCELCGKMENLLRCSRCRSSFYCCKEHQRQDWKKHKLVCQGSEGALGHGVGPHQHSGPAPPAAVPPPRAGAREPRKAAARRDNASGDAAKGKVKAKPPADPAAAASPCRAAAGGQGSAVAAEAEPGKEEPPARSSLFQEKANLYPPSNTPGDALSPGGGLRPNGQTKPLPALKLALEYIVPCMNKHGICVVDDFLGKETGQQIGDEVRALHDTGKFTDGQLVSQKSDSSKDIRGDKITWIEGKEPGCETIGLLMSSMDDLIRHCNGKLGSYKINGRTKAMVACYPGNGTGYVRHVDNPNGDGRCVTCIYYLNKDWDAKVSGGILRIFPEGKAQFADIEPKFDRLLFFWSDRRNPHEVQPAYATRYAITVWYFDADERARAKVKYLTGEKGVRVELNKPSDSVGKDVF

Usually IC50 stands for the concentration needed to halve the response being measured. Turning to `O=C(Nc1ccccc1-c1nc2ccccc2c(=O)o1)C(F)(F)F`, at Egl nine homolog 1, the IC50 is more than 100 µM.

Take `Cn1nc(C(=O)Nc2ccccc2Cl)cc1C(=O)O`: on Egl nine homolog 1, the 50% inhibitory concentration (IC50) is more than 100 µM.

As to `Cc1cc(NC(=O)c2nn(C)c(C)c2[N+](=O)[O-])no1`, the IC50 at Egl nine homolog 1 is more than 100 µM.

As to `O=C(O)c1cccc(NS(=O)(=O)c2cccc3cccnc23)c1`, on Egl nine homolog 1, the IC50 is more than 100 µM.

For the compound `COc1cccc(NC(=O)COc2ccccc2P(=O)(O)O)c1`, the half-inhibitory concentration (IC50) at Egl nine homolog 1 is more than 100 µM.

As for `C=CCN(CC=C)Cc1c(C)nc2ccccc2c1O`, the IC50 on Egl nine homolog 1 was more than 100 µM.

As for `COCc1cc(O)nc(Nc2nc(C)c3ccc(C)cc3n2)n1`, the half-inhibitory concentration (IC50) on Egl nine homolog 1 is more than 100 µM.

On to `Cc1nc(Sc2ncccc2C(=O)O)n[nH]1`, for which, on Egl nine homolog 1, the IC50 came to 4.09 µM. The results for the Activity entry in the data set on SH-SY5Y [1] and in the data set with SH-SY5Y [2] were “Non-Toxic” and “Dose-Dependent Effect”, respectively.

As to `CSCCC(CO)NC(=O)Cn1nc(-n2nc(C)cc2C)ccc1=O` (stereo unspecified), the IC50 at Egl nine homolog 1 is more than 100 µM.

Take `O=C1c2ccc3c4c(ccc(c24)C(=O)N1NC(=O)C(F)(F)F)CC3`: the IC50 on Egl nine homolog 1 was more than 100 µM.

On to `O=C(CCn1cnnn1)N1CCC(O)(c2cccc(C(F)(F)F)c2)CC1`, for which the 50% inhibitory concentration (IC50) at Egl nine homolog 1 was more than 100 µM.

With `COC(=O)c1c(NC(=O)C2C(C(=O)O)[C@@H]3C=C[C@H]2CC3)sc(C)c1C` (stereo partly specified), the IC50 at Egl nine homolog 1 came to 77.7 µM.

Take `Cc1c(Br)c(C(=O)Nc2ccc(Cl)cc2C(F)(F)F)nn1C`: at Egl nine homolog 1, the half-inhibitory concentration (IC50) is more than 100 µM.

In the case of `CC(C)c1nc2cc(NC(=O)CCn3cnnn3)ccc2n1C`, at Egl nine homolog 1, the IC50 is more than 100 µM.

Turning to `O=C(O)CCCN1C(=O)[C@@H]2[C@H](C1=O)[C@H]1C=C[C@@H]2C1`, at Egl nine homolog 1, the half-inhibitory concentration (IC50) is more than 100 µM.

`O=S(=O)(Nc1cc(C(F)(F)F)ccc1Cl)c1cccc2cccnc12`: the half-maximal inhibitory concentration (IC50) at Egl nine homolog 1 is more than 100 µM.

Take `Cc1ccc(-n2nc3c(SCC(=O)O)nnc(C)c3c2C)cc1`: on Egl nine homolog 1, the half-maximal inhibitory concentration (IC50) was 26 µM. For the same compound, the Activity entry with SH-SY5Y [3] was “Toxic”; in the data set on SH-SY5Y [2], “Dose-Dependent Effect”.
